Screening data: PubChem BioAssay, The Scripps Research Institute Molecular Screening Center
Compounds with a hit are over-represented: about 1.3% of the library has one in this group of screens.
RBBP9 inh – human RBBP9 inhibitors, primary screen, biochemical, fluorescence polarization, FP-Rh probe, HTS; Serine hydrolase RBBP9 (Homo sapiens), O75884; recombinant RBBP9; inhibition, % at 7.94 µM; 0.2% of 220,000 active;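 active = inhibition above the campaign mean of all tested compounds plus 3 SD, cut at about 14% in these data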;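 note: plate controls were DMSO wells with RBBP9 for no effect and wells lacking RBBP9 protein for full effect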
Target sequence (O75884 whole entry, looked up): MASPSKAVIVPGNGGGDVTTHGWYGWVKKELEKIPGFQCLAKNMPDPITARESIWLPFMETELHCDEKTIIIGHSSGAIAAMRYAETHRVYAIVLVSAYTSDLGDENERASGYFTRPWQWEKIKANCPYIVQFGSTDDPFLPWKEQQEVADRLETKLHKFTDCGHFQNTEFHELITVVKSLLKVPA
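Test system – recombinant human RBBP9 · Input – RBBP9 2.5 µM in dispensing solution, pre-mixing · Medium – Tris buffer pH 8.0, NaCl, Pluronic · Schedule – preincubation 30 min plus labeling 45 min at 25 °C · Measured by – fluorescence polarization · Measure – % inhibition · Controls – DMSO and no-protein wells · Replicates – one well per compound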
LYPLA1 inh – LYPLA1 inhibitors, primary screen, counter-screen for PME1 inhibitor project, biochemical, fluorescence polarization, FP-Rh probe ABPP; Acyl-protein thioesterase 1 (Homo sapiens), O75608; recombinant LYPLA1; 0.16% of 320,000 active; AID 2174, 2009; inhibition, % at 5.9 µM;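 active = inhibition above the mean of all tested compounds plus 3 SD, set per campaign, cut at about 14% in these data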;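 note: inhibitors block serine hydrolase probe labeling of LYPLA1 so polarization falls; 0% = enzyme with DMSO and 100% = wells lacking LYPLA1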
PAD4 FP inh – human PAD4 inhibitors, primary screen, biochemical, fluorescence polarization, 1536-well format. Protein-arginine deiminase type-4 (Homo sapiens), Q9UM07. recombinant PAD4, RCA probe fluorescence polarization. inhibition, % at 6.36 µM. 0.41% of 330,000 active. AID 485272, 2010;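 active = percent inhibition above a cutoff equal to the mean of all tested compounds plus 3 SD, cut at about 15% in these data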;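 note: 0% = PAD4 with RCA probe and DMSO and 100% = probe without PAD4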
Fam108B inh – mouse Fam108B serine hydrolase inhibitors, primary screen, counter-screen for RBBP9 inhibitor project, biochemical, fluorescence polarization | inhibition, % at 9.51 µM | recombinant Fam108B, FP-Rh probe fluorescence polarization | 0.33% of 300,000 active;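 active = inhibition above the screen mean inhibition plus 3 SD, computed separately per campaign, cut at about 18% in these data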;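 note: inhibitors lower polarization as less probe binds the enzyme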
PME-1 inh – PME-1 inhibitors via competitive probe labeling, primary screen, biochemical, fluorescence polarization, FP-Rh probe, HTS; recombinant PME-1; inhibition, % at 5.9 µM; 0.53% of 320,000 active;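 active = inhibition above the campaign mean of all compounds plus 3 SD, cut at about 26% in these data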;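 note: competitive labeling of PME-1 active site by serine hydrolase directed probe; 0% = PME-1 with DMSO and 100% = wells lacking PME-1 enzyme; inhibitors block probe labeling so polarization falls and inhibition rises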
Target sequence (Q9Y570 whole entry, looked up): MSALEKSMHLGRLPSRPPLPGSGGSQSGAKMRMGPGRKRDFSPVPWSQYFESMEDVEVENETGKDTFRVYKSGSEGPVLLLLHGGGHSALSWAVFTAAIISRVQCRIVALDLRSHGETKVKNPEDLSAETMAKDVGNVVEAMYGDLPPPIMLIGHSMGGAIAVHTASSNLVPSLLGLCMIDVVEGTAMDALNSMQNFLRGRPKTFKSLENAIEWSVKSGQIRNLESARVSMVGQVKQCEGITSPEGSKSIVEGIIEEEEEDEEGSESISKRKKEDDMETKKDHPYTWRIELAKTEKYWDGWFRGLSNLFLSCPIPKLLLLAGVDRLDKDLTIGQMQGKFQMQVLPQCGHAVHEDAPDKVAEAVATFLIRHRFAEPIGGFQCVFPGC
LYPLA2 inh – LYPLA2 inhibitors, primary screen, counter-screen for PME1 inhibitor project, biochemical, fluorescence polarization, FP-Rh probe ABPP; recombinant LYPLA2; 0.38% of 320,000 active; inhibition, % at 5.9 µM; AID 2177, 2009; Acyl-protein thioesterase 2 (Homo sapiens), O95372;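 active = inhibition above the screen-wide mean plus 3 SD, limit set per campaign, cut at about 26% in these data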;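 note: 0% = LYPLA2 with DMSO and 100% = wells lacking LYPLA2 enzyme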
LYPLA2 conf – LYPLA2 inhibitors, retest, confirmation, counter-screen for PME1 inhibitor project, biochemical, fluorescence polarization, FP-Rh probe ABPP. shares compounds with LYPLA2 inh. 72% of 1,100 active. recombinant LYPLA2. AID 2232, 2010. inhibition, % at 5.9 µM;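 active = mean inhibition across replicates above the hit cutoff set in the primary screen, cut at about 26% in these data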;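 note: blocked labeling of the enzyme by serine hydrolase FP-Rh probe lowers polarization; 0% = enzyme with DMSO and 100% = wells lacking LYPLA2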
LYPLA2 ABPP – LYPLA2 inhibitors in proteome, late-stage follow-up, gel-based competitive ABPP, fluorescence, assay provider | shares compounds with LYPLA2 inh | rhLYPLA2 in mouse brain proteome, gel ABPP FP-Rh | inhibition, % at 20 µM | 30% of 150 active | AID 652029, 2013;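 active = inhibition of LYPLA2 enzyme probe labeling above about 50%, limit read from the data; inactive = inhibition below that limit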;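 note: loss of FP-Rh probe labeling of the LYPLA2 gel band measured as band density; 0% = DMSO only control band and 100% = blank gel background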
* hit, by the source's call; . = no result shown.

SMILES | RBBP9 inh | LYPLA1 inh | PAD4 FP inh | Fam108B inh | PME-1 inh | LYPLA2 inh | LYPLA2 conf | LYPLA2 ABPP
COc1ccccc1C(=O)NC(=S)Nc1ccc(N2CCN(C(=O)c3ccco3)CC2)cc1 | . | 1.6 | -0.9 | 1.1 | 5.3 | 27.1* | 25.6 | .
Cc1cc(OC(C)C(=O)NCc2cccnc2)c2c(C)cc(=O)oc2c1 (stereo not drawn) | . | 3.2 | -3.8 | 2.4 | 2.8 | 6.0 | . | .
COC(=O)c1ccc(CNC(=O)COC(=O)C2CC3C=CC2C3)cc1 (stereo not drawn) | -4.7 | 7.3 | -3.8 | -0.9 | 1.5 | 6.0 | . | .
Cc1ccc(OCCCCNC(C)c2ccccc2)c(C)c1 (stereo not drawn) | . | 1.9 | 2.2 | 2.4 | -1.8 | -6.2 | . | .
Cc1ccc(NC(=O)Cn2c([N+](=O)[O-])cnc2C)cc1 | -11.7 | -1.6 | 2.7 | 1.6 | -9.3 | 12.1 | . | .
COc1cccc(N2CCN(C(=O)c3ccc(-c4ccccc4)cc3)CC2)c1 | . | 1.7 | 0.9 | -2.4 | -1.0 | 29.7* | 26.2* | .
O=C(c1ccc(S(=O)(=O)N2CCCC2)cc1)N1CCC(CN2C(=O)c3cccc4cccc(c34)C2=O)CC1 | 3.7 | 5.0 | -2.1 | -3.9 | -3.5 | 26.8* | 15.9 | .
COc1ccc(C(=O)N/N=C/c2ccc(OC)c(COc3ccccc3)c2)cc1 | . | -0.3 | 1.2 | -1.4 | -7.0 | -21.5 | . | .
Cc1cc(C)c(OCC(=O)Nc2ccc(N3CCOCC3)cc2)c(Br)c1 | . | 2.1 | 0.0 | 2.2 | 6.0 | 27.8* | 1.0 | .
O=C(COC(=O)CN1C(=O)NC2(CCCC2)C1=O)Nc1c(Cl)cccc1C(F)(F)F | . | 1.7 | 4.1 | -3.0 | -1.5 | 8.0 | . | .
CCCCCCC[N+](CC)(CC)CCCCc1ccc(Cl)cc1 | . | 2.0 | -0.5 | 4.0 | -2.6 | 35.0* | 29.8* | .
Cc1noc(NS(=O)(=O)c2ccc(NC(=O)CSc3ncccn3)cc2)c1C | -1.3 | 2.6 | 2.4 | 0.9 | 1.0 | 8.4 | . | .
COc1ccc(Cn2c(O)c(C=Nc3ccccc3)c3ccccc3c2=O)cc1 | -7.5 | -4.9 | -0.6 | -2.5 | -5.8 | 13.1 | . | .
COc1ccc(CSc2nncn2N)cc1Br | -3.5 | -2.0 | -5.9 | 3.0 | -6.2 | -1.5 | . | .
COc1ccc(N2CCN(C(=O)c3ccc(-n4nc(C)cc4C)cc3)CC2)cc1 | 3.2 | -1.9 | 1.6 | -3.4 | -1.6 | 40.9* | 39.2* | .
Cc1ncc([N+](=O)[O-])n1CC(=O)Nc1ccc2c(c1)OCO2 | -16.8 | -1.6 | -6.1 | -5.7 | -1.9 | 25.9* | 24.9 | .
O=C(/C=C/c1ccco1)N1CCN(C/C=C/c2ccccc2)CC1 | -4.1 | 2.1 | 2.7 | -0.6 | 2.8 | 27.0* | 24.3 | .
COc1ccc(OC)c(/C=C/C(=O)OCC(=O)c2c(N)n(C)c(=O)n(C)c2=O)c1 | 0.0 | -3.3 | -5.1 | -13.6 | 4.7 | 7.7 | . | .
COc1ccc2c(c1)CCc1cc(C(=O)N3CCN(c4ccc(N5CCOCC5)nn4)CC3)sc1-2 | -9.8 | 0.4 | 1.3 | 1.5 | 1.1 | 58.6* | 59.5* | 23.0
CN(C(=O)c1ccc(NC(=O)Cc2ccc(NC(=O)C3CCCN(C(=O)C4CCCC4)C3)cc2)cc1)C1CC1 (stereo not drawn) | . | 5.0 | -2.4 | . | 1.6 | 57.5* | 51.5* | 45.0
